The species named for assay [1] is Homo sapiens. Briefly: Selectivity ratio of Ke(app) for adrenergic alpha1A receptor (unknown origin) to Ke(app) for human 5-HT2A receptor. The procedure, abridged: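 Ratio of apparent Ke values from matched FLIPR calcium functional assays at human 5-HT2A and at α1A receptors. Compounds were screened at 10 μM. Ke was taken from the rightward EC50 shift of an 8-point half-log agonist curve (5-HT at 5-HT2A) with one antagonist concentration, Ke = [L]/(DR−1). Values are means of ≥2 triplicate experiments.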

The target in assay [2] is GABA-A receptor; agonist GABA site (Homo sapiens) (UniProt P14867+P47870+P28472+P48169+P34903+P18505+P47869+P31644+Q16445). Briefly: Displacement of [3H]-Muscimol from recombinant human GABAA receptor at 10 uM after […] by Microbeta scintillation counting analysis relative to control. Type of assay: protein-complex assay. (In a radioligand displacement assay an active substance lowers the binding of a labelled ligand.)

For assay [3], the target named is Muscarinic acetylcholine receptor M5 (Homo sapiens, UniProt P08912). Description: Displacement of [3H]-Tiotidine from recombinant human muscarinic M5 receptor after […] by Microbeta scintillation counting analysis.
The target of assay [4] is Histamine H1 receptor (Homo sapiens) (UniProt P35367). Description: Displacement of [3H]-Pyrilamine from recombinant human histamine H1 receptor at 10 uM after […] by Microbeta scintillation counting analysis relative to control.
In assay [5] the target is Sigma 2 receptor. Briefly: Displacement of [3H]-DTG from recombinant human sigma-2 receptor after […] by Microbeta scintillation counting analysis.
Assay [6] concerns the target 5-hydroxytryptamine receptor 1B (Homo sapiens, UniProt P28222). Description: Displacement of [3H]-[…] from recombinant human 5-HT1B receptor after […] by Microbeta scintillation counting analysis.
The target of assay [7] is 5-hydroxytryptamine receptor 1E (Homo sapiens, UniProt P28566). Description: Displacement of [3H]-5-HT from recombinant human 5-HT1E receptor after […] by Microbeta scintillation counting analysis.
In assay [8] the target is Alpha-1D adrenergic receptor (Homo sapiens) (UniProt P25100). Description: Inhibition of recombinant human adrenergic alpha1D receptor at 10 uM after […] by Microbeta scintillation counting analysis relative to control.
For assay [9], the target named is 5-hydroxytryptamine receptor 1A (Homo sapiens) (UniProt P08908). Description: Displacement of [3H]-8-OH-DPAT from recombinant human 5-HT1A receptor at 10 uM after […] by Microbeta scintillation counting analysis relative to control.
Assay [10] deals with Mu-type opioid receptor (Homo sapiens) (UniProt P35372). Description: Displacement of [3H]-DAMGO from recombinant human mu opioid receptor at 10 uM after […] by Microbeta scintillation counting analysis relative to control.
The species entered for assay [11] is Rattus norvegicus. Briefly: Displacement of [3H]-Flunitrazepam from rat brain Benzodiazepine receptor at 10 uM after […] by Microbeta scintillation counting analysis relative to control.
Assay [12] addresses Histamine H3 receptor (Homo sapiens) (UniProt Q9Y5N1). Briefly: Displacement of [3H]-alpha-methylhistamine from recombinant human histamine H3 receptor at 10 uM after […] by Microbeta scintillation counting analysis relative to control.
Assay [13] addresses Histamine H2 receptor (Homo sapiens, UniProt P25021). Description: Displacement of [3H]-Tiotidine from recombinant human histamine H2 receptor after […] by Microbeta scintillation counting analysis.
Assay [14] addresses 5-hydroxytryptamine receptor 1D (Homo sapiens, UniProt P28221). Briefly: Displacement of [3H]-[…] from recombinant human 5-HT1D receptor after […] by Microbeta scintillation counting analysis.
In assay [15] the target is Sodium-dependent serotonin transporter (Homo sapiens) (UniProt P31645). Briefly: Displacement of [3H]-Citalopram from recombinant human SERT at 10 uM after […] by Microbeta scintillation counting analysis relative to control.
Assay [16] addresses D(1A) dopamine receptor (Homo sapiens, UniProt P21728). Description: Displacement of [3H]-[…] from recombinant human dopamine D1 receptor after […] by Microbeta scintillation counting analysis.
The target in assay [17] is Alpha-2C adrenergic receptor (Homo sapiens, UniProt P18825). Description: Displacement of [3H]-Clonidine from recombinant human adrenergic alpha2C receptor after […] by Microbeta scintillation counting analysis.
For assay [18], the target named is Beta-1 adrenergic receptor (Homo sapiens) (UniProt P08588). Briefly: Displacement of [3H]-Iodopindolol from recombinant human adrenergic beta1 receptor at 10 uM after […] by Microbeta scintillation counting analysis relative to control.
For assay [19], the target named is Alpha-1B adrenergic receptor (Homo sapiens) (UniProt P35368). Briefly: Displacement of [3H]-Prazosin from recombinant human adrenergic alpha1B receptor at 10 uM after […] by Microbeta scintillation counting analysis relative to control.
The target in assay [20] is Alpha-2B adrenergic receptor (Homo sapiens, UniProt P18089). Briefly: Displacement of [3H]-Clonidine from recombinant human adrenergic alpha2B receptor after […] by Microbeta scintillation counting analysis.
The target in assay [21] is Muscarinic acetylcholine receptor M1 (Homo sapiens) (UniProt P11229). Briefly: Displacement of [3H]-QNB from recombinant human muscarinic M1 receptor at 10 uM after […] by Microbeta scintillation counting analysis relative to control.
Assay [22] has as its target D(2) dopamine receptor (Homo sapiens) (UniProt P14416). Description: Displacement of [3H]-N-methylspiperone from recombinant human dopamine D2 receptor at 10 uM after […] by Microbeta scintillation counting analysis relative to control.
For assay [23], the target named is Translocator protein (Homo sapiens, UniProt P30536). Description: Displacement of [3H]-PK11195 from recombinant human PBR after […] by Microbeta scintillation counting analysis.
The target of assay [24] is D(3) dopamine receptor (Homo sapiens, UniProt P35462). Briefly: Displacement of [3H]-N-methylspiperone from recombinant human dopamine D3 receptor after […] by Microbeta scintillation counting analysis.
The target of assay [25] is Kappa-type opioid receptor (Homo sapiens) (UniProt P41145). Description: Displacement of [3H]-U69593 from recombinant human kappa opioid receptor at 10 uM after […] by Microbeta scintillation counting analysis relative to control.
Assay [26] concerns the target D(4) dopamine receptor (Homo sapiens) (UniProt P21917). Briefly: Displacement of [3H]-N-methylspiperone from recombinant human dopamine D4 receptor at 10 uM after […] by Microbeta scintillation counting analysis relative to control.
Assay [27] has as its target Beta-3 adrenergic receptor (Homo sapiens) (UniProt P13945). Description: Displacement of [3H]-Iodopindolol from recombinant human adrenergic beta3 receptor at 10 uM after […] by Microbeta scintillation counting analysis relative to control.
Assay [28] concerns the target 5-hydroxytryptamine receptor 3A (Homo sapiens, UniProt P46098). Briefly: Displacement of [3H]-LY278584 from recombinant human 5-HT3 receptor after […] by Microbeta scintillation counting analysis.
For assay [29], the target named is Delta-type opioid receptor (Homo sapiens) (UniProt P41143). Briefly: Displacement of [3H]-DADLE from recombinant human delta opioid receptor at 10 uM after […] by Microbeta scintillation counting analysis relative to control.
The target in assay [30] is 5-hydroxytryptamine receptor 2B (Homo sapiens, UniProt P41595). Description: Displacement of [3H]-LSD from recombinant human 5-HT2B receptor after […] by Microbeta scintillation counting analysis.
The target of assay [31] is Muscarinic acetylcholine receptor M2 (Homo sapiens) (UniProt P08172). Description: Displacement of [3H]-QNB from recombinant human muscarinic M2 receptor at 10 uM after […] by Microbeta scintillation counting analysis relative to control.
Assay [32] concerns the target D(1B) dopamine receptor (Homo sapiens) (UniProt P21918). Briefly: Displacement of [3H]-[…] from recombinant human dopamine D5 receptor at 10 uM after […] by Microbeta scintillation counting analysis relative to control.
The target of assay [33] is Muscarinic acetylcholine receptor M4 (Homo sapiens) (UniProt P08173). Briefly: Displacement of [3H]-QNB from recombinant human muscarinic M4 receptor at 10 uM after […] by Microbeta scintillation counting analysis relative to control.
The target of assay [34] is Histamine H4 receptor (Homo sapiens) (UniProt Q9H3N8). Description: Displacement of [3H]-Histamine from recombinant human histamine H4 receptor at 10 uM after […] by Microbeta scintillation counting analysis relative to control.
Assay [35] addresses Beta-2 adrenergic receptor (Homo sapiens) (UniProt P07550). Briefly: Displacement of [3H]-Iodopindolol from recombinant human adrenergic beta2 receptor at 10 uM after […] by Microbeta scintillation counting analysis relative to control.
The target in assay [36] is Alpha-1A adrenergic receptor (Homo sapiens) (UniProt P35348). Description: Displacement of [3H]-Prazosin from recombinant human adrenergic alpha1A receptor at 10 uM after […] by Microbeta scintillation counting analysis relative to control.
Assay [37] concerns the target Muscarinic acetylcholine receptor M3 (Homo sapiens) (UniProt P20309). Description: Displacement of [3H]-QNB from recombinant human muscarinic M3 receptor at 10 uM after […] by Microbeta scintillation counting analysis relative to control.
Assay [38] addresses 5-hydroxytryptamine receptor 7 (Homo sapiens, UniProt P34969). Description: Displacement of [3H]-LSD from recombinant human 5-HT7 receptor after […] by Microbeta scintillation counting analysis.
Assay [39] has as its target Sodium-dependent noradrenaline transporter (Homo sapiens) (UniProt P23975). Briefly: Displacement of [3H]-Nisoxetine from recombinant human NET at 10 uM after […] by Microbeta scintillation counting analysis relative to control.
Assay [40] addresses 5-hydroxytryptamine receptor 5A (Homo sapiens) (UniProt P47898). Briefly: Displacement of [3H]-LSD from recombinant human 5-HT5A receptor at 10 uM after […] by Microbeta scintillation counting analysis relative to control.

For two molecules, Ratio Ke, inhibition and Ki results are on record in ChEMBL document CHEMBL3632459, “Synthesis and evaluation of aporphine analogs containing C1 allyl isosteres at the h5-HT(2A) receptor” (Bioorg Med Chem Lett, 2015).

Histamine H1 receptor (Homo sapiens), sequence (P35367 whole entry): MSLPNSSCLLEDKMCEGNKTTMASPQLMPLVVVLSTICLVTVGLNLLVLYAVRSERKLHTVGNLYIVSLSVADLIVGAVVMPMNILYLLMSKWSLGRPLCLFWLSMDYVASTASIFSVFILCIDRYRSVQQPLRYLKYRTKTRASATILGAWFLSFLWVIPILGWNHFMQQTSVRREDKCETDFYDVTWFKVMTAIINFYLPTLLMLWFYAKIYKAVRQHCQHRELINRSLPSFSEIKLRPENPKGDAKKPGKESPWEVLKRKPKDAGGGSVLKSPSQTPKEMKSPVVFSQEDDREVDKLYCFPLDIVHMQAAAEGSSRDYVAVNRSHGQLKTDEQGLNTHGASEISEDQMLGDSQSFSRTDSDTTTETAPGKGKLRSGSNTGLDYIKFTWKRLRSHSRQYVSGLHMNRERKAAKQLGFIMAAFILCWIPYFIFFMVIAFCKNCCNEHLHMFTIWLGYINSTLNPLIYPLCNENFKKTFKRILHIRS
5-hydroxytryptamine receptor 7, sequence (P34969 whole entry): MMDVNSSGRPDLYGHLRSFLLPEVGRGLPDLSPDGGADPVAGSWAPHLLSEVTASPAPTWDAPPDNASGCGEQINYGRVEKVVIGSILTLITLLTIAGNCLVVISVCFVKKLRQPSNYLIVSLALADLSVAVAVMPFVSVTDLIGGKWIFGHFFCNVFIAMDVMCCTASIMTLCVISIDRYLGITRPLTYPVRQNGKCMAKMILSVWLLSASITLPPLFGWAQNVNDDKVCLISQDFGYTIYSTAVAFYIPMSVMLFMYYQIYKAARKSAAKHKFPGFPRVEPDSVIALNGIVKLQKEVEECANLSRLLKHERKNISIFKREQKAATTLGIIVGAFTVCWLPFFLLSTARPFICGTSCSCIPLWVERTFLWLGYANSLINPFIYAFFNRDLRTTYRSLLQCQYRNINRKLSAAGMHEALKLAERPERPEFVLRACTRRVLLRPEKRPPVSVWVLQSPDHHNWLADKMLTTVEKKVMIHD
Beta-1 adrenergic receptor (Homo sapiens), sequence (P08588 whole entry, looked up): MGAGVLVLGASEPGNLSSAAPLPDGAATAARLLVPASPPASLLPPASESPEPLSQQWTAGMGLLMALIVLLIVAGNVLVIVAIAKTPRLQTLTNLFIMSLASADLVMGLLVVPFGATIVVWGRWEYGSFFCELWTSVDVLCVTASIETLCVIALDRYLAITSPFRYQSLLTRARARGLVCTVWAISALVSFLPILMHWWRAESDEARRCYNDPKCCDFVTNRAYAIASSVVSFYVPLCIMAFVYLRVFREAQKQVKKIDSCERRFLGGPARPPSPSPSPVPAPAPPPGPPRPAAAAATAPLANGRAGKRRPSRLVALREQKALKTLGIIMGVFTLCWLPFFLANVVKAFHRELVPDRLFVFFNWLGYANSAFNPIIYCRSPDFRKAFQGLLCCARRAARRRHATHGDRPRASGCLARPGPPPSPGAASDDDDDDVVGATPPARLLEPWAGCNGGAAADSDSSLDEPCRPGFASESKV
Histamine H3 receptor (Homo sapiens), sequence (Q9Y5N1 whole entry): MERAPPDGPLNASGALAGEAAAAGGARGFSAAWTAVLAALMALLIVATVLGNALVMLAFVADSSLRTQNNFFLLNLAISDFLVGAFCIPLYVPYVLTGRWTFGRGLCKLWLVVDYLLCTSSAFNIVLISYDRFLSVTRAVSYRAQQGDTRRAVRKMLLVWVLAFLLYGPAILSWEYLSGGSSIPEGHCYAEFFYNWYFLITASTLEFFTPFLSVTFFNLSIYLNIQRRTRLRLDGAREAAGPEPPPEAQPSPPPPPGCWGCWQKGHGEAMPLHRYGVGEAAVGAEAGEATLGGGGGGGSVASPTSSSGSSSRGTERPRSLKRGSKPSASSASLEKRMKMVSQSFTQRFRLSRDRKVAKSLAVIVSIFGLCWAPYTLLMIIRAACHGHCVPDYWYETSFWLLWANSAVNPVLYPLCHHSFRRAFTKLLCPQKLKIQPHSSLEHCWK
Kappa-type opioid receptor (Homo sapiens), sequence (P41145 whole entry): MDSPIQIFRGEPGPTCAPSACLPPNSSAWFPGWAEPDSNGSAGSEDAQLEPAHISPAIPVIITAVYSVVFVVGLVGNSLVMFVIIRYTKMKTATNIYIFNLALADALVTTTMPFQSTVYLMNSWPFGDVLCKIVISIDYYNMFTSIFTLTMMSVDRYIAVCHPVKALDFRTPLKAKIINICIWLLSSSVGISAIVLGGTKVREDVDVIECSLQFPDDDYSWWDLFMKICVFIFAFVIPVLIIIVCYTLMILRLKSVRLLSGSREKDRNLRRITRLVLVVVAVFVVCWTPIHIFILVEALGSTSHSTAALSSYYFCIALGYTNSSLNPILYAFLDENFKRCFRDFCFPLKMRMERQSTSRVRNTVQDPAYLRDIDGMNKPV
Alpha-1B adrenergic receptor (Homo sapiens), sequence (P35368 whole entry): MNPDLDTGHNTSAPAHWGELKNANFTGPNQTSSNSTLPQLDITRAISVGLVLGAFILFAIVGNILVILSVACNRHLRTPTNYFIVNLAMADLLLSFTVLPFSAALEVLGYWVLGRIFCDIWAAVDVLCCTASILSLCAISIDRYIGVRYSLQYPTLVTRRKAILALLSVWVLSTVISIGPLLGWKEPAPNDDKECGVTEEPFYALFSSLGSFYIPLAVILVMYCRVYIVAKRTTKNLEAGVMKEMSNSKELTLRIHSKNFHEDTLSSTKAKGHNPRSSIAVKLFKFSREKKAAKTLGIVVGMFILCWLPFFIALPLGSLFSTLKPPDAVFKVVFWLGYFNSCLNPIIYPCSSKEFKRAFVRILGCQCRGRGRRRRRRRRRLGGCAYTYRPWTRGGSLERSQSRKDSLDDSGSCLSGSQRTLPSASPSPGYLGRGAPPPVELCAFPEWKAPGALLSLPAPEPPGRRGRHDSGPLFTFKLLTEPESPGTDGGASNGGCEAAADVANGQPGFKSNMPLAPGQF
5-hydroxytryptamine receptor 3A, sequence (P46098 whole entry): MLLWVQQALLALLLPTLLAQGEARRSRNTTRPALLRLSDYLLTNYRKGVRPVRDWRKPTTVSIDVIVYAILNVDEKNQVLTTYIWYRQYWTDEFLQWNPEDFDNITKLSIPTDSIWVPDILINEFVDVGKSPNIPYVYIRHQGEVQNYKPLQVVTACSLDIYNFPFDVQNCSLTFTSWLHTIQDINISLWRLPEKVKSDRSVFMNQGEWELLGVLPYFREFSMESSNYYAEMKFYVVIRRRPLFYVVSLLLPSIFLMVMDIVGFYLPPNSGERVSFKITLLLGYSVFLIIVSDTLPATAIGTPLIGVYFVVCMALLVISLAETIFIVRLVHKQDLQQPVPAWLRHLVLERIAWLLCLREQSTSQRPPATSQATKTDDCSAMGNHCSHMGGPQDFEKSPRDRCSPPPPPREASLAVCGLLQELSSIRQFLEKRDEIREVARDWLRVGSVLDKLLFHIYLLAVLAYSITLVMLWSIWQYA
Histamine H4 receptor (Homo sapiens), sequence (Q9H3N8 whole entry): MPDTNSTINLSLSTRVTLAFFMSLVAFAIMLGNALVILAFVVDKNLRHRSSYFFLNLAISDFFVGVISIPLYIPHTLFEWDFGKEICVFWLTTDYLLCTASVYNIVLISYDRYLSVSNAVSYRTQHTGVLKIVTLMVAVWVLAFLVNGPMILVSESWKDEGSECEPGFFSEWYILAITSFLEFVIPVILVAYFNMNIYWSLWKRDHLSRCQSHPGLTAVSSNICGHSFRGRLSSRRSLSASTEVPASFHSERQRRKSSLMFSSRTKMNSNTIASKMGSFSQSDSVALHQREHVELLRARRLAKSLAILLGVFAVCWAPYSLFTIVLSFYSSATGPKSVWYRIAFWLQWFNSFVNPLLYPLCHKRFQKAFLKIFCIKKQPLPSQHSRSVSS
5-hydroxytryptamine receptor 1B, sequence (P28222 whole entry): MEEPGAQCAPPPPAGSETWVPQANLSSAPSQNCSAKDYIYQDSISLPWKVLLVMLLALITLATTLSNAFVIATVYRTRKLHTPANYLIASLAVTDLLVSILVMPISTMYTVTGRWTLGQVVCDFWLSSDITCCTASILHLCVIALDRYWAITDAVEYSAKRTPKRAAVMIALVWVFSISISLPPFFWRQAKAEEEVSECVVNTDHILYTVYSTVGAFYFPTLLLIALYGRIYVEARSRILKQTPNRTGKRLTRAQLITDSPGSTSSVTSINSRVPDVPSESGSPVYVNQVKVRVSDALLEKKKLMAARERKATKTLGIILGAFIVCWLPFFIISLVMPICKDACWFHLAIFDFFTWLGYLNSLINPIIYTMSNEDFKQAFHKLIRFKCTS
Delta-type opioid receptor (Homo sapiens), sequence (P41143 whole entry): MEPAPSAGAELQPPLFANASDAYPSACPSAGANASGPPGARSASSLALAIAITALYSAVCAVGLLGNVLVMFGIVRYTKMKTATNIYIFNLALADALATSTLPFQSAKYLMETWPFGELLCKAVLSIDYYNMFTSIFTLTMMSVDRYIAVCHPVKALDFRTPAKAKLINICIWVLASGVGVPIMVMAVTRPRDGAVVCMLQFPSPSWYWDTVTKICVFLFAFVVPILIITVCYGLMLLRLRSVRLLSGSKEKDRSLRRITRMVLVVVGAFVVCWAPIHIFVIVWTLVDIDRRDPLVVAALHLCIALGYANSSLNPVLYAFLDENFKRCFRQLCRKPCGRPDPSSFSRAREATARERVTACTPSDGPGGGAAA
D(1A) dopamine receptor, sequence (P21728 whole entry): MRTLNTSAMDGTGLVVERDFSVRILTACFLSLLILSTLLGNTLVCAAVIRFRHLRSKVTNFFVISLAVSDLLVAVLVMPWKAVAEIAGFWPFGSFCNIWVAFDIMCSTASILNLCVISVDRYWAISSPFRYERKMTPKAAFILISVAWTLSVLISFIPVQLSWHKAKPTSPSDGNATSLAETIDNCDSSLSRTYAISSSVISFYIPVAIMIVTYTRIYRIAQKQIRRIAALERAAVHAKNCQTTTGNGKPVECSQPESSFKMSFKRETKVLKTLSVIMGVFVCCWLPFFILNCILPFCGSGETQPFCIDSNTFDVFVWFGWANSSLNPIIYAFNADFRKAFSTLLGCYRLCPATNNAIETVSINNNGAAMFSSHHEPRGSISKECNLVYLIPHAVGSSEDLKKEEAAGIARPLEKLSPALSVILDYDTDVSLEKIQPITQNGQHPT

Turning to `COc1cc2c3c(c1OCCOC(C)=O)-c1cc4c(cc1CC3N(C)CC2)OCO4` (stereo unspecified), in [1], the Ratio Ke is 0.3.

Broadly, the inhibition is the drop in the measured response relative to a control, in per cent. By Ki is commonly meant a dissociation constant, usually derived from enzyme kinetics or from competition with a known ligand. Regarding `COc1cc2c3c(c1OCc1ccc(Br)cc1)-c1cc4c(cc1CC3N(C)CC2)OCO4` (stereo unspecified), the inhibition in assay [2], in assay [4], in assay [8], in assay [9], in [10] and in assay [11] was less than 50% in each case. Moreover, the inhibition in assay [12], in [15], in assay [18], in assay [19], in assay [21] and in assay [22] was less than 50% throughout. Besides, the inhibition in assay [25], in assay [26], in assay [27], in [29], in assay [31] and in assay [32] was less than 50% throughout. The inhibition in [33], in assay [34], in [35], in assay [36], in [37] and in assay [39] was less than 50% each time. Also, the inhibition in assay [40] was less than 50%. For the same molecule, the Ki in assay [3] was greater than 900 nM; in assay [5], greater than 300 nM; in assay [6], greater than 900 nM; in [7] it was greater than 900 nM; in assay [13] it was greater than 900 nM; in assay [14], greater than 900 nM. Besides, the inhibition constant Ki in assay [16], in assay [17], in [20], in assay [23], in assay [24] and in assay [28] was greater than 900 nM each time. Moreover, the Ki in [30] and in [38] was greater than 900 nM throughout. Also, in [1], the Ratio Ke was greater than 1090.
